Series [1] deals with T1, B1 bradykinin receptor (Homo sapiens, UniProt P46663).
T1 sequence (P46663 whole entry): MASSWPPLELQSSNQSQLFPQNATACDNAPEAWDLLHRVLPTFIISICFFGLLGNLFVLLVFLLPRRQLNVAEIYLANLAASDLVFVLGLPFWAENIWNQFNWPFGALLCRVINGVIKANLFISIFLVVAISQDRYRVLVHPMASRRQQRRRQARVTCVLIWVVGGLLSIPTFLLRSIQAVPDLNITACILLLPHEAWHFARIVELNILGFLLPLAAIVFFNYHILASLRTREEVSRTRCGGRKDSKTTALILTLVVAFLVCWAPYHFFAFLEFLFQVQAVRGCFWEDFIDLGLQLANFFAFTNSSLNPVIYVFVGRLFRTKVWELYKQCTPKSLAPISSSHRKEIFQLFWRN
Nature of the series: Antagonist activity at human bradykinin B1 receptor expressed in CHOD cells assessed as effect on DAK-induced calcium flux. The format is functional, cell-based. On the technique in general: Calcium assays in cells follow changes in intracellular calcium, usually with a dye or a luminescent sensor.

A short description of series [2]: Clearance in Sprague-Dawley rat at 1 mg/kg, iv. Format: ADME, organism-based. Further details: dose 1 mg/kg, route intravenous. The conditions noted are these: in vivo. An outline of the steps: (§1)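 Male Sprague-Dawley rats (225-280 g) with femoral and jugular vein cannulae were fasted overnight. They received an i.v. bolus of 1 mg/kg in 100% DMSO, prepared on the dosing day, n = 3. Blood was drawn via jugular cannula over 6 or 8 h into heparin. Plasma was acetonitrile-precipitated and measured by LC-MS/MS (positive MRM). Parameters were noncompartmental and reported with SEM.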

The target of series [3] is T2, B1 bradykinin receptor (Rattus norvegicus, UniProt P97583).
T2 sequence (P97583 whole entry): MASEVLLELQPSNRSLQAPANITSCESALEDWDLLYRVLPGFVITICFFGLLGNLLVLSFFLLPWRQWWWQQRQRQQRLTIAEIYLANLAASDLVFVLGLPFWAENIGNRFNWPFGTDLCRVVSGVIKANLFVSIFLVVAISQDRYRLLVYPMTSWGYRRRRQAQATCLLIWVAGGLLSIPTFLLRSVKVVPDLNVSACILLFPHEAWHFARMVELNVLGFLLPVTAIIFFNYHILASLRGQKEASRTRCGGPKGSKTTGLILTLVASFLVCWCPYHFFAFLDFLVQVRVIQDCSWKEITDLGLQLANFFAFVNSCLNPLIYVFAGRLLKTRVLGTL
The series can be described thus: Antagonist activity at rat bradykinin B1 receptor. Format: functional.

Series [4] has as its target T1, B1 bradykinin receptor. Nature of the series: Displacement of [3H]DAK from human bradykinin B1 receptor expressed in CHOD cells. Format: cell-based. On the technique in general: Loss of bound radioactivity is the signal in a displacement assay; it reports binding, not function.
The nature of series [5]: Oral bioavailability in Sprague-Dawley rat at 10 mg/kg, po. Format: ADME, organism-based. The conditions noted are these: in vivo. An outline of the steps:
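Male Sprague-Dawley rats (225-280 g), cannulated and fasted overnight, were dosed by oral gavage at 10 mg/kg in 1% Tween 80, 2% HPMC, prepared 24-48 h before dosing, n = 3. Jugular blood was sampled over 6 or 8 h. Plasma was analysed by LC-MS/MS and parameters derived noncompartmentally.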

The nature of series [6]: Half life in Sprague-Dawley rat at 1 mg/kg, iv. Format: ADME, organism-based. Further details: dose 1 mg/kg, route intravenous. The settings on record: in vivo. An outline of the steps:
as §1

Series [7] is described as follows: Metabolic stability in rat liver microsomes. Format: ADME, Microsome. The conditions noted are these: read-out: Stability. A general note: Microsomes from liver hold many membrane-bound enzymes, among them those of drug oxidation.
Series [8] can be described thus: Volume of distribution at steady state in Sprague-Dawley rat at 1 mg/kg, iv. Format: ADME, organism-based. Further details: dose 1 mg/kg, route intravenous. The conditions noted are these: in vivo, read-out: Vss. The gist of the method:
as §1

The target of series [9] is T3, B1 bradykinin receptor (Oryctolagus cuniculus, UniProt P48748).
T3 sequence (P48748 whole entry): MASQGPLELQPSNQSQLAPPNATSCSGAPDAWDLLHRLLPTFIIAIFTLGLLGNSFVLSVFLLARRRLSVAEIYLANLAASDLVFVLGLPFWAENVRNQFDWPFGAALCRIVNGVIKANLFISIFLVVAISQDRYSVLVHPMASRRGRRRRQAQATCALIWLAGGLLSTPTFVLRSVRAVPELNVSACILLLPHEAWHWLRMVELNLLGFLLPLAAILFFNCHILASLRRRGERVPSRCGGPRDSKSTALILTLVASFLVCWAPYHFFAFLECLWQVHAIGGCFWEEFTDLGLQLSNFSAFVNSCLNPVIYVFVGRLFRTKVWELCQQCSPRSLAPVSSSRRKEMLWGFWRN
Nature of the series: Antagonist activity at rabbit bradykinin B1 receptor. The format is functional.

Series [10] can be described thus: Metabolic stability in human liver microsomes. Format: ADME, Microsome. The settings on record: read-out: Stability.
The nature of series [11]: Oral bioavailability in Sprague-Dawley rat at 3 mg/kg, po. The conditions noted are these: in vivo. Format: ADME, organism-based.
For series [12], the system named is Oryctolagus cuniculus. Nature of the series: Reduction of DAK10-induced hypotension in subcutaneously dosed New Zealand rabbit blood pressure model. Format: functional, organism-based. An outline of the steps: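 New Zealand white rabbits (2.0-3.0 kg, n = 1/dose) were given LPS 25 µg/kg i.v. 5 h before the study to induce B1 receptors. Under anesthesia, both carotids were catheterized to record mean arterial pressure and to give DAK. Baseline was set by two i.v. bolus injections of 1 µg DAK. Antagonist was then given s.c. (1, 2, 4, 10 or 20 mpk). At 30 and 75 min, blood was drawn for plasma levels and the DAK response was re-measured, expressed as % hypotensive response.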

Series [13] relates to Oryctolagus cuniculus. The series can be described thus: Antinociceptive effect in subcutaneously dosed New Zealand rabbit assessed as reversal of carrageenan-induced hyperalgesia administered 2 hrs after carrageenan challenge. The format is functional, organism-based. An outline of the steps: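 Male New Zealand white rabbits (500-700 g), right hind paw injected with lambda carrageenan (3% in saline, 200 µL). Three punctate mechanical withdrawal readings were taken before and at 3 h post-carrageenan. Antagonist was given s.c. at 1 mL/kg, at 2 h (20% Captisol vehicle) or 2.5 h (PBS vehicle, peptide) post-carrageenan. Post minus pre threshold gave a difference score, converted to %MPE with the vehicle group as Emin and 0 as Emax. Analysed by one-factor ANOVA and Dunnett's test.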

Consider `COCCNCc1ccc2c(c1)OCC[C@H]2NC(=O)C[C@@H](NS(=O)(=O)c1cccc(C(F)(F)F)c1)c1ccc(F)cc1`, for which the results for the IC50 on B1 bradykinin receptor [1] and at B1 bradykinin receptor [9] were 17.4 nM (antagonist) and 1680 nM (antagonist), respectively. For the same compound, in [2], the clearance amounted to 39.4 mL/min/kg. Further, the Ki on B1 bradykinin receptor [3] is recorded as 208 nM (antagonist); at B1 bradykinin receptor [4] it was 14 nM (antagonist). In series [5], this compound had a bioavailability of 49%. In series [6], this compound gave a half-life of 3.4 h. Also, the microsomal CLint was found to be 265 µL/min/mg in series [7] and 310 µL/min/mg in [10]. In [8], the Vd came to 8.09 L/kg.

For the compound `O=C(C[C@@H](NS(=O)(=O)c1ccc2ccccc2c1)c1ccccc1)N[C@@H]1CCOc2cc(CN3CCCCC3)ccc21`, the bioavailability in series [11] was 4%. The compound also showed a clearance in series [2] of 84.1 mL/min/kg. Besides, the microsomal CLint in series [7] is 390 µL/min/mg; in [10], 688 µL/min/mg.

Turning to `O=C(C[C@@H](NS(=O)(=O)c1cccc(C(F)(F)F)c1)c1ccc(F)cc1)N[C@@H]1CCOc2cc(CN3CCCC3)ccc21`, the figures for the IC50 at B1 bradykinin receptor [1] and against B1 bradykinin receptor [9] were 19.7 nM (antagonist) and 450 nM (antagonist), respectively. This compound also showed a clearance in series [2] of 51.3 mL/min/kg. Also, the Ki on B1 bradykinin receptor [3] is on record as 151 nM (antagonist); on B1 bradykinin receptor [4] it was 5.5 nM (antagonist). In series [5], this compound had a bioavailability of 41%. In series [6], this compound showed a half-life of 3.8 h. The values for the microsomal CLint in series [7] and in series [10] were 158 µL/min/mg and 355 µL/min/mg, respectively. The Vd in series [8] was 13.7 L/kg.

With `O=C(C[C@@H](NS(=O)(=O)c1cccc(C(F)(F)F)c1)c1ccc(F)cc1)N[C@@H]1CCOc2cc(CN3CCCCC3)ccc21`, the clearance in [2] came to 24.8 mL/min/kg. Besides, the Ki on B1 bradykinin receptor [3] was 127 nM (antagonist). The Activity entry in the series on Oryctolagus cuniculus [12] and with Oryctolagus cuniculus [13] was “Dose-dependent effect” in each case. Also, in series [5], the bioavailability was determined as 13%. Also, in series [6], the half-life is 2.5 h. In addition, in series [7], the microsomal CLint stood at 216 µL/min/mg. Moreover, the Vd in [8] was 4.64 L/kg. In addition, the IC50 against B1 bradykinin receptor [9] is 10.4 nM (antagonist).

As a reminder, the IC50 is the concentration needed to halve the response being measured. As usually defined, the clearance is the rate of elimination divided by the concentration. As usually defined, the Ki is the equilibrium dissociation constant of an inhibitor or competing ligand from its target. Broadly, the bioavailability is the share of a dose that reaches the circulation, judged against a reference dose that is usually intravenous. Lower therefore signals poor availability. A word on the half-life: it is the time needed for the level to fall by half in the phase considered. A lower half-life goes with fast loss.

The values above are taken from ChEMBL document CHEMBL1147141, “Potent nonpeptide antagonists of the bradykinin B1 receptor: structure-activity relationship studies with novel diaminochroman carboxamides” (J Med Chem, 2007).
